According to ChEMBL document CHEMBL1914320, “C4-alkylthiols with activity against Moraxella catarrhalis and Mycobacterium tuberculosis” (Bioorg Med Chem, 2011):
Converted amounts (≈) assume the structure as drawn. The source made the active and inactive calls. No cut-off for these calls is given here.

Experiments:
Pseudomonas aeruginosa [1] = assay: Antibacterial activity against non-beta-lactamase producing Pseudomonas aeruginosa ATCC 27853 after 48 hrs by microdilution broth method; assay type: functional, organism-based
Summary of the method: (§1)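 Broth microdilution followed CLSI guidelines. Compound was dissolved in 95% ethanol, diluted at least 10-fold into Mueller-Hinton broth, then serially two-fold diluted from 500 to 15.6 μg/mL. Actively growing culture was added at 5 × 10^5 cells/mL. Plates ran 48 h at 37 °C, scored for visible growth at 24 and 48 h. MIC was the lowest concentration without growth. For MBC, 10 μL from each clear well was plated on MH agar. Controls were ethanol and penicillin. Triplicate.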

Moraxella catarrhalis [2] = assay: Antibacterial activity against beta-lactamase producing Moraxella catarrhalis isolate 2 at 10 ug/disc after overnight incubation by disc diffusion assay; assay type: functional; conditions: for zone of inhibition at 10 µg/disc: read-out: IZ
Summary of the method: (§2)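 Isolates were held at −80 °C. Five colonies were suspended in Mueller-Hinton broth to a 0.5 McFarland density and swabbed onto MH agar. Discs carried 10 μg compound, applied in methanol and dried at room temperature. Plates were incubated overnight at 37 °C, and the zone of inhibition was measured in mm from the disc edge. Controls were methanol-only and penicillin discs. Run blinded, in triplicate.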

Escherichia coli [3] = assay: Antibacterial activity against non-beta-lactamase producing Escherichia coli ATCC 25922 at 10 ug/disc after overnight incubation by disc diffusion assay; assay type: functional, organism-based; summary of the method: as §2
Staphylococcus aureus [4] = assay: Antibacterial activity against non-beta-lactamase producing Staphylococcus aureus ATCC 25923 after 48 hrs by microdilution broth method; assay type: functional, organism-based; summary of the method: as §1
Pseudomonas aeruginosa [5] = assay: Antibacterial activity against non-beta-lactamase producing Pseudomonas aeruginosa ATCC 27853 at 10 ug/disc after overnight incubation by disc diffusion assay; assay type: functional, organism-based; summary of the method: as §2
[6] = Chemical stability of the compound assessed as compound degradation after 48 hrs by NMR analysis; assay type: physicochemical; conditions: for degraded at 48 h: read-out: Drug metabolism
Moraxella catarrhalis [7] = assay: Antibacterial activity against beta-lactamase producing Moraxella catarrhalis isolate 4 at 10 ug/disc after overnight incubation by disc diffusion assay; assay type: functional; conditions: for zone of inhibition at 10 µg/disc: read-out: IZ; summary of the method: as §2
Enterococcus faecalis [8] = assay: Antibacterial activity against non-beta-lactamase producing Enterococcus faecalis ATCC 29212 after 48 hrs by microdilution broth method; assay type: functional, organism-based; summary of the method: as §1
Escherichia coli [9] = assay: Antibacterial activity against non-beta-lactamase producing Escherichia coli ATCC 25922 after 48 hrs by microdilution broth method; assay type: functional, organism-based; summary of the method: as §1
Moraxella catarrhalis [10] = assay: Antibacterial activity against beta-lactamase producing Moraxella catarrhalis isolate 3 at 10 ug/disc after overnight incubation by disc diffusion assay; assay type: functional; summary of the method: as §2
Moraxella catarrhalis [11] = assay: Antibacterial activity against beta-lactamase producing Moraxella catarrhalis isolate 5 at 10 ug/disc after overnight incubation by disc diffusion assay; assay type: functional; conditions: for zone of inhibition at 10 µg/disc: read-out: IZ; summary of the method: as §2
Staphylococcus aureus [12] = assay: Antibacterial activity against non-beta-lactamase producing Staphylococcus aureus ATCC 25923 at 10 ug/disc after overnight incubation by disc diffusion assay; assay type: functional, organism-based; summary of the method: as §2
Enterococcus faecalis [13] = assay: Antibacterial activity against non-beta-lactamase producing Enterococcus faecalis ATCC 29212 at 10 ug/disc after overnight incubation by disc diffusion assay; assay type: functional, organism-based; summary of the method: as §2
Moraxella catarrhalis [14] = assay: Antibacterial activity against beta-lactamase producing Moraxella catarrhalis isolate 1 at 10 ug/disc after overnight incubation by disc diffusion assay; assay type: functional; summary of the method: as §2
Moraxella catarrhalis [15] = assay: Antibacterial activity against beta-lactamase producing Moraxella catarrhalis isolate 4 at 10 ug/disc after overnight incubation by disc diffusion assay in presence of 1 mol equiv of glutathione; assay type: functional; conditions: for zone of inhibition at 10 µg/disc: read-out: IZ
Moraxella catarrhalis [16] = assay: Antibacterial activity against beta-lactamase producing Moraxella catarrhalis isolate 3 after 48 hrs incubation by microdilution broth method; assay type: functional; conditions: isolate 3, 48 h; summary of the method: as §1
Moraxella catarrhalis [17] = assay: Antibacterial activity against beta-lactamase producing Moraxella catarrhalis isolate 2 after 48 hrs incubation by microdilution broth method; assay type: functional; conditions: isolate 2, 48 h; summary of the method: as §1
[18] = test system: Mycobacterium tuberculosis; assay: Antimycobacterial activity against wild type Mycobacterium tuberculosis H37Rv by Alamar blue assay; assay type: functional
Moraxella catarrhalis [19] = assay: Antibacterial activity against beta-lactamase producing Moraxella catarrhalis isolate 1 after 48 hrs incubation by microdilution broth method; assay type: functional; conditions: isolate 1, 48 h; summary of the method: as §1
Moraxella catarrhalis [20] = assay: Antibacterial activity against beta-lactamase producing Moraxella catarrhalis isolate 3 at 10 ug/disc after overnight incubation by disc diffusion assay in presence of 1 mol equiv of glutathione; assay type: functional
Moraxella catarrhalis [21] = assay: Antibacterial activity against beta-lactamase producing Moraxella catarrhalis isolate 6 at 10 ug/disc after overnight incubation by disc diffusion assay; assay type: functional; summary of the method: as §2
Moraxella catarrhalis [22] = assay: Antibacterial activity against beta-lactamase producing Moraxella catarrhalis isolate 6 after 48 hrs incubation by microdilution broth method; assay type: functional; conditions: isolate 6, 48 h; summary of the method: as §1
Moraxella catarrhalis [23] = assay: Antibacterial activity against beta-lactamase producing Moraxella catarrhalis isolate 5 after 48 hrs incubation by microdilution broth method; assay type: functional; conditions: isolate 5, 48 h; summary of the method: as §1
Moraxella catarrhalis [24] = assay: Antibacterial activity against beta-lactamase producing Moraxella catarrhalis isolate 1 at 10 ug/disc after overnight incubation by disc diffusion assay in presence of 1 mol equiv of glutathione; assay type: functional; conditions: for zone of inhibition at 10 µg/disc: read-out: IZ
Moraxella catarrhalis [25] = assay: Antibacterial activity against beta-lactamase producing Moraxella catarrhalis isolate 4 after 48 hrs incubation by microdilution broth method; assay type: functional; conditions: isolate 4, 48 h; summary of the method: as §1
Moraxella catarrhalis [26] = assay: Antibacterial activity against beta-lactamase producing Moraxella catarrhalis isolate 2 at 10 ug/disc after overnight incubation by disc diffusion assay in presence of 1 mol equiv of glutathione; assay type: functional; conditions: read-out: IZ
Moraxella catarrhalis [27] = assay: Antibacterial activity against beta-lactamase producing Moraxella catarrhalis isolate 6 at 10 ug/disc after overnight incubation by disc diffusion assay in presence of 1 mol equiv of glutathione; assay type: functional
Moraxella catarrhalis [28] = assay: Antibacterial activity against beta-lactamase producing Moraxella catarrhalis isolate 5 at 10 ug/disc after overnight incubation by disc diffusion assay in presence of 1 mol equiv of glutathione; assay type: functional; conditions: read-out: IZ

| Compound | Activity (Pseudomonas aeruginosa [1]) | zone of inhibition at 10 µg/disc (Moraxella catarrhalis [2]) [mm] | Activity (Escherichia coli [3]) | Activity (Staphylococcus aureus [4]) | Activity (Pseudomonas aeruginosa [5]) | inhibition zone (IZ) (Moraxella catarrhalis [7]) | Activity (Enterococcus faecalis [8]) | Activity (Escherichia coli [9]) | inhibition zone (IZ) (Moraxella catarrhalis [10]) | zone of inhibition at 10 µg/disc (Moraxella catarrhalis [11]) [mm] | Activity (Staphylococcus aureus [12]) | Activity (Enterococcus faecalis [13]) | inhibition zone (IZ) (Moraxella catarrhalis [14]) | MBC (Moraxella catarrhalis [16]) [µg/mL] | MBC (Moraxella catarrhalis [17]) [µg/mL] | MBC [18] [µg/mL] | MBC (Moraxella catarrhalis [19]) [µg/mL] | MBC (Moraxella catarrhalis [22]) [µg/mL] | MBC (Moraxella catarrhalis [23]) [µg/mL] | MBC (Moraxella catarrhalis [25]) [µg/mL] | other results |
| --- | --- | --- | --- | --- | --- | --- | --- | --- | --- | --- | --- | --- | --- | --- | --- | --- | --- | --- | --- | --- | --- |
| CCOC(=O)C/N=C\C(S)(CC)CC | inactive | 2 | inactive | inactive | inactive | inactive | inactive | inactive | inactive | 11 | inactive | inactive | inactive | – | – | – | – | – | – | – | Percent compound degraded ([6]; 48 h): 10% |
| CCOC(=O)C/N=C\C(CC)(CC)SSC(/C=N/CC(=O)OCC)(CC)CC | inactive | – | inactive | inactive | inactive | – | inactive | inactive | – | – | inactive | inactive | – | – | – | – | – | – | – | – | degraded at 48 h [6]: 10% |
| CCOC(=O)C/N=C\C(CC)(CC)SSC(C=O)(CC)CC | inactive | – | inactive | inactive | inactive | – | inactive | inactive | – | – | inactive | inactive | – | – | – | – | – | – | – | – | degraded at 48 h [6]: 10% |
| CCC(C=O)(CC)SSC(/C=N\CC(=O)OC)(CC)CC | inactive | – | inactive | inactive | inactive | – | inactive | inactive | – | – | inactive | inactive | – | – | – | – | – | – | – | – | degraded at 48 h [6]: 10% |
| CCC(C=O)(CC)SSC(CC)(CC)C1C(OC)C(=O)N1CC(=O)OC (racemic) | inactive | 10 | inactive | inactive | inactive | inactive | inactive | inactive | inactive | 7 | inactive | inactive | inactive | < 15.6 | > 500 | 200 (≈ 493 µM) | > 500 | < 15.6 | < 15.6 | < 15.6 | inhibition zone (IZ) (Moraxella catarrhalis [15]): inactive; inhibition zone (IZ) (Moraxella catarrhalis [20]): inactive; inhibition zone (IZ) (Moraxella catarrhalis [21]): inactive; inhibition zone (IZ) (Moraxella catarrhalis [24]): inactive; zone of inhibition at 10 µg/disc (Moraxella catarrhalis [26]): 7 mm; inhibition zone (IZ) (Moraxella catarrhalis [27]): inactive; zone of inhibition at 10 µg/disc (Moraxella catarrhalis [28]): 7 mm |
| O=C1CC(Sc2cccs2)N1 (racemic) | inactive | – | inactive | inactive | inactive | inactive | inactive | inactive | inactive | – | inactive | inactive | inactive | 500 (≈ 2700 µM) | > 500 | 100 (≈ 540 µM) | > 500 | > 500 | 500 (≈ 2700 µM) | 500 (≈ 2700 µM) | inhibition zone (IZ) (Moraxella catarrhalis [2]): inactive; inhibition zone (IZ) (Moraxella catarrhalis [11]): inactive |
| O=C1CC(Sc2ccc(S)cc2)N1 (racemic) | inactive | 8 | inactive | inactive | inactive | – | inactive | inactive | inactive | 8 | inactive | inactive | inactive | 125 (≈ 592 µM) | 125 (≈ 592 µM) | 25 (≈ 118 µM) | 250 (≈ 1180 µM) | 125 (≈ 592 µM) | 125 (≈ 592 µM) | 500 (≈ 2370 µM) | zone of inhibition at 10 µg/disc (Moraxella catarrhalis [15]): 7 mm; inhibition zone (IZ) (Moraxella catarrhalis [20]): inactive; inhibition zone (IZ) (Moraxella catarrhalis [21]): inactive; zone of inhibition at 10 µg/disc (Moraxella catarrhalis [24]): 7 mm; zone of inhibition at 10 µg/disc (Moraxella catarrhalis [7]): 7 mm; zone of inhibition at 10 µg/disc (Moraxella catarrhalis [26]): 7 mm; inhibition zone (IZ) (Moraxella catarrhalis [27]): inactive; zone of inhibition at 10 µg/disc (Moraxella catarrhalis [28]): 7 mm |
| O=C1CC(Sc2ccc(O)cc2)N1S(=O)(=O)O (racemic) | inactive | 9 | inactive | inactive | inactive | – | inactive | inactive | – | 9 | inactive | inactive | – | < 15.6 | < 15.6 | > 200 | > 500 | < 15.6 | < 15.6 | < 15.6 | zone of inhibition at 10 µg/disc (Moraxella catarrhalis [15]): 7 mm; zone of inhibition at 10 µg/disc (Moraxella catarrhalis [20]; read-out: IZ): 7 mm; zone of inhibition at 10 µg/disc (Moraxella catarrhalis [21]; read-out: IZ): 8 mm; zone of inhibition at 10 µg/disc (Moraxella catarrhalis [24]): 9 mm; zone of inhibition at 10 µg/disc (Moraxella catarrhalis [7]): 8 mm; zone of inhibition at 10 µg/disc (Moraxella catarrhalis [10]; read-out: IZ): 7 mm; zone of inhibition at 10 µg/disc (Moraxella catarrhalis [26]): 7 mm; zone of inhibition at 10 µg/disc (Moraxella catarrhalis [27]; read-out: IZ): 8 mm; zone of inhibition at 10 µg/disc (Moraxella catarrhalis [28]): 8 mm; zone of inhibition at 10 µg/disc (Moraxella catarrhalis [14]; read-out: IZ): 13 mm |
